In ChEMBL document CHEMBL2177068, “Modeling cellular pharmacokinetics of 14- and 15-membered macrolides with physicochemical properties” (J Med Chem, 2011):

Tests used:
[1] = test system: NCI-H292; test: Cellular uptake in human NCI-H292 cells assessed as compound retention at 3 to 20 uM incubated for 3 hrs followed by drug washout measured after 3 hrs by LC-MS/MS analysis relative to initial drug accumulation; type: ADME, cell-based; details: nci-h292, 3 h
Summary of the method: (§1)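 Cells loaded 3 h with 3-20 μM macrolide, then incubated 3 h in drug-free medium. Intracellular drug measured by LC-MS/MS before and after washout. Retention given as percentage of initially accumulated compound remaining in cells after washout.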

[2] = Cellular uptake in human T lymphocytes assessed as compound retention at 3 to 20 uM incubated for 3 hrs followed by drug washout measured after 3 hrs by LC-MS/MS analysis relative to initial drug accumulation; type: ADME, cell-based; details: t-cell; summary of the method: as §1
[3] = Cellular uptake in human MDM assessed as compound retention at 3 to 20 uM incubated for 3 hrs followed by drug washout measured after 3 hrs by LC-MS/MS analysis relative to initial drug accumulation; type: ADME; summary of the method: as §1
[4] = Cellular uptake in normal human lung fibroblasts assessed as compound retention at 3 to 20 uM incubated for 3 hrs followed by drug washout measured after 3 hrs by LC-MS/MS analysis relative to initial drug accumulation; type: ADME; summary of the method: as §1
[5] = Cellular uptake in human BSMC assessed as compound retention at 3 to 20 uM incubated for 3 hrs followed by drug washout measured after 3 hrs by LC-MS/MS analysis relative to initial drug accumulation; type: ADME; summary of the method: as §1
[6] = Cellular uptake in human PMNC assessed as compound retention at 3 to 20 uM incubated for 3 hrs followed by drug washout measured after 3 hrs by LC-MS/MS analysis relative to initial drug accumulation; type: ADME; summary of the method: as §1
[7] = test system: NCI-H292; test: Cellular uptake in human […] cells at 3 to 20 uM after 3 hrs by LC-MS/MS analysis relative to azithromycin; type: ADME, cell-based; details: nci-h292, 3 h
Summary of the method: (§2)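 Cells (primary human BSMC, MDM, NHBE, PMN, T-lymphocytes, NHLF, or NCI-H292 lung carcinoma line) incubated 3 h with 3-20 μM macrolide; extracellular drug removed (PMNs washed through silicone oil, NCI-H292 washed with ice-cold PBS). Intracellular drug quantified by LC-MS/MS; accumulation expressed as % of azithromycin accumulation measured in the same experiment. Azithromycin reference run at 10 μM, normalized to total protein.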

[8] = Cellular uptake in human T lymphocytes at 3 to 20 uM after 3 hrs by LC-MS/MS analysis relative to azithromycin; type: ADME, cell-based; details: t-cell; summary of the method: as §2
[9] = Cellular uptake in human MDM at 3 to 20 uM after 3 hrs by LC-MS/MS analysis relative to azithromycin; type: ADME; summary of the method: as §2
[10] = Cellular uptake in normal human lung fibroblast at 3 to 20 uM after 3 hrs by LC-MS/MS analysis relative to azithromycin; type: ADME; summary of the method: as §2
[11] = Cellular uptake in human BSMC at 3 to 20 uM after 3 hrs by LC-MS/MS analysis relative to azithromycin; type: ADME; summary of the method: as §2
[12] = Cellular uptake in human NHBE at 3 to 20 uM after 3 hrs by LC-MS/MS analysis relative to azithromycin; type: ADME; summary of the method: as §2
[13] = Cellular uptake in human PMNC at 3 to 20 uM after 3 hrs by LC-MS/MS analysis relative to azithromycin; type: ADME; summary of the method: as §2
[14] = Cellular uptake in human NHBE assessed as compound retention at 3 to 20 uM incubated for 3 hrs followed by drug washout measured after 3 hrs by LC-MS/MS analysis relative to initial drug accumulation; type: ADME; summary of the method: as §1

| SMILES | Drug uptake [1] [%] | Drug uptake [2] [%] | Drug uptake [3] [%] | Drug uptake [4] [%] | Drug uptake [5] [%] | Drug uptake [6] [%] | Drug uptake [7] [%] | Drug uptake [8] [%] | Drug uptake [9] [%] | Drug uptake [10] [%] | Drug uptake [11] [%] | Drug uptake [12] [%] | Drug uptake [13] [%] | Drug uptake [14] [%] |
| --- | --- | --- | --- | --- | --- | --- | --- | --- | --- | --- | --- | --- | --- | --- |
| CCCCCCCC(=O)NCCCN(C)[C@H]1C[C@@H](C)O[C@@H](O[C@@H]2[C@@H](C)[C@H](O[C@H]3C[C@@](C)(OC)[C@@H](O)[C@H](C)O3)[C@@H](C)C(=O)O[C@H](CC)[C@@](C)(O)[C@H](O)[C@@H](C)N(C)C[C@H](C)C[C@@]2(C)O)[C@@H]1O | 51 | 19 | 100 | 78 | 47 | 85 | 457 | 460 | 1235 | 1699 | 598 | 422 | 663 | 57 |
| CC[C@H]1OC(=O)[C@H](C)[C@@H](O[C@H]2C[C@@](C)(OC)[C@@H](O)[C@H](C)O2)[C@H](C)[C@@H](O[C@@H]2O[C@H](C)C[C@H](N(C)C)[C@H]2O)[C@](C)(OC)C[C@@H](C)C(=O)N[C@H](C)[C@@H](O)[C@]1(C)O | 23 | 2 | 8 | 35 | 0 | 37 | 10 | 5 | 11 | 9 | 5 | 11 | 13 | 16 |
| CC[C@H]1OC(=O)[C@H](C)[C@@H](O[C@H]2C[C@@](C)(OC)[C@@H](O)[C@H](C)O2)[C@H](C)[C@@H](O[C@@H]2O[C@H](C)C[C@H](N(C)C)[C@H]2O)[C@](C)(O)C[C@@H](C)CN(C)[C@H](C)[C@@H](O)[C@]1(C)O [AZITHROMYCIN] | 77 | 38 | 93 | 80 | 54 | 79 | 100 | 100 | 100 | 100 | 100 | 100 | 100 | 63 |
| CC[C@H]1OC(=O)[C@H](C)[C@@H](O[C@H]2C[C@@](C)(OC)[C@@H](O)[C@H](C)O2)[C@H](C)[C@@H](O[C@@H]2O[C@H](C)C[C@H](N(C)C)[C@H]2O)[C@](C)(OC)C[C@@H](C)C(=O)[C@H](C)[C@@H](O)[C@]1(C)O [CLARITHROMYCIN] | 1 | 2 | 4 | 1 | 1 | 2 | 35 | 16 | 66 | 127 | 36 | 25 | 36 | 0 |
| CC[C@H]1OC(=O)[C@H](C)[C@@H](O)[C@H](C)[C@@H](O[C@@H]2O[C@H](C)C[C@H](N(C)C)[C@H]2O)[C@](C)(O)C[C@@H](C)CN(C)[C@H](C)[C@@H](O)[C@]1(C)O [DESCLADINOSYL AZITHROMYCIN] | 77 | 46 | 81 | 70 | 63 | 68 | 56 | 52 | 79 | 52 | 75 | 52 | 42 | 74 |

Second part, the molecule after the results:

| Drug uptake [1] [%] | Drug uptake [2] [%] | Drug uptake [3] [%] | Drug uptake [4] [%] | Drug uptake [5] [%] | Drug uptake [6] [%] | Drug uptake [7] [%] | Drug uptake [8] [%] | Drug uptake [9] [%] | Drug uptake [10] [%] | Drug uptake [11] [%] | Drug uptake [12] [%] | Drug uptake [13] [%] | Drug uptake [14] [%] | SMILES |
| --- | --- | --- | --- | --- | --- | --- | --- | --- | --- | --- | --- | --- | --- | --- |
| 48 | 6 | 56 | 63 | 27 | 74 | 121 | 41 | 148 | 256 | 83 | 101 | 118 | 33 | CC[C@H]1OC(=O)[C@H](C)[C@@H](O[C@H]2C[C@@](C)(OC)[C@@H](OC(=O)CN(CC)CC)[C@H](C)O2)[C@H](C)[C@@H](O[C@@H]2O[C@H](C)C[C@H](N(C)C)[C@H]2O)[C@](C)(OC)C[C@@H](C)C(=O)N[C@H](C)[C@@H](O)[C@]1(C)O |
| 69 | 30 | 83 | 84 | 57 | 77 | 207 | 127 | 120 | 122 | 111 | 135 | 146 | 71 | CCCCCCCC(=O)NCCCN1C[C@H](C)C[C@@](C)(O)[C@H](O[C@@H]2O[C@H](C)C[C@H](N(C)C)[C@H]2O)[C@@H](C)[C@H](O[C@H]2C[C@@](C)(OC)[C@@H](O)[C@H](C)O2)[C@@H](C)C(=O)O[C@H](CC)[C@@](C)(O)[C@H](O)[C@H]1C |
| 0 | 1 | 3 | 0 | 0 | 0 | 13 | 5 | 28 | 54 | 9 | 8 | 17 | 0 | CC[C@H]1OC(=O)[C@H](C)[C@@H](O)[C@H](C)[C@@H](O)[C@](C)(O)C[C@@H](C)CN(C)[C@H](C)[C@@H](O)[C@]1(C)O [AZITHROMYCIN AGLYCONE] |
